Experimental findings from ChEMBL document CHEMBL1152148, “Exploring 8-benzyl pteridine-6,7-diones as inhibitors of glutamate racemase (MurI) in gram-positive bacteria” (Bioorg Med Chem Lett, 2008) are described below.

The nature of data set [1]: Inhibition of Staphylococcus aureus murI assessed as effect on conversion of D-glutamate to L-glutamate at pH 8.0 by HPLC. The method in brief: (§1)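 IC50 determined against the MurI isozyme at pH 8 in Tris buffer containing polyethylene glycol, dithiothreitol and D-glutamate substrate. Conversion of D- to L-glutamate was followed by HPLC, with chiral separation of the glutamate enantiomers on a D-penicillamine column.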

In data set [2] the test system is Staphylococcus aureus. Kind of data set: Antibacterial activity against Staphylococcus aureus by NCCLS method. It is filed as functional.
In data set [3] the target is T1, Glutamate racemase (Enterococcus faecalis (strain ATCC 700802 / V583), UniProt Q836J0).
T1 sequence (Q836J0 whole entry): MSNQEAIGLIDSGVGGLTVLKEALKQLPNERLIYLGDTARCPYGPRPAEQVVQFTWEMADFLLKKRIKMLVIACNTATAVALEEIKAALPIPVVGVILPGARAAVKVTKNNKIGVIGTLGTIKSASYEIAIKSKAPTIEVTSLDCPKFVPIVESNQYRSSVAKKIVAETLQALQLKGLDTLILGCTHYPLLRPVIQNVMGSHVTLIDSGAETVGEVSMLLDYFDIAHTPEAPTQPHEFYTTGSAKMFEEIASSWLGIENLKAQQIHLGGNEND
Kind of data set: Inhibition of Enterococcus faecalis murI assessed as effect on conversion of D-glutamate to L-glutamate at pH 8.0 by HPLC. The method in brief: as §1

Data set [4] in a line: Solubility in Tris buffer at pH 8.0 by nephelometry. Format: physicochemical. The essentials: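 Solubility was determined by nephelometry in the assay medium.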
Data set [5] in a line: Inhibition of Enterococcus faecium murI assessed as effect on conversion of D-glutamate to L-glutamate at pH 8.0 by HPLC.

≈ marks a conversion by molar mass, not a printed value.

The IC50 is the concentration that gives 50% inhibition. As usually defined, the MIC is the smallest concentration in the dilution series that meets the test's criterion for growth inhibition. Low values mean greater potency, high ones weaker potency. Broadly, the kinetic solubility is solubility judged after dilution from a stock solution rather than from solid.

Take `CCCCSc1nc(N)c2[nH]c(=O)c(=O)n(Cc3ccc(Cl)c(Cl)c3)c2n1`: the IC50 in data set [1] is below 1.5 µM; in data set [3], 650 nM. The compound also came in with an MIC in data set [2] above 64 µg/mL. The compound further had a solubility (kinetic) in data set [4] of 3.1 µM (≈ 1.32 µg/mL).

For `Nc1nc(SCCc2ccccc2)nc2c1[nH]c(=O)c(=O)n2Cc1ccccc1`, the IC50 in data set [1] was 11 µM; in data set [3], 50000 nM. The kinetic solubility in data set [4] stood at 3 µM (≈ 1.22 µg/mL).

Regarding `CCCCSc1nc(N)c2[nH]c(=O)c(=O)n(CCCC)c2n1`, in data set [2], the minimum inhibitory concentration (MIC) was above 64 µg/mL. In data set [3], the IC50 amounted to 11000 nM. This compound also came in with a kinetic solubility in data set [4] of 25 µM (≈ 8.09 µg/mL).

As to `CCCCSc1nc(N)c2[nH]c(=O)c(=O)n(Cc3cc(OC)cc(OC)c3)c2n1`, the IC50 in data set [1] was 14 µM; in data set [3] it was 1700 nM. The compound further came in with an MIC in data set [2] above 64 µg/mL. In addition, in data set [4], the solubility (kinetic) was determined as 50 µM (≈ 20.9 µg/mL).

On to `CCCCSc1nc(NCCN2CCOCC2)c2[nH]c(=O)c(=O)n(Cc3ccc(F)cc3)c2n1`, for which the IC50 in data set [1] was found to be 25 µM; in data set [3], 2500 nM. In data set [2], the MIC was determined as 64 µg/mL (≈ 131 µM). The same compound showed a solubility (kinetic) in data set [4] of 50 µM (≈ 24.4 µg/mL).

With `CCCCSc1nc(N2CCN(C)CC2)c2[nH]c(=O)c(=O)n(Cc3ccc(F)cc3)c2n1`, the concentration for half-maximal inhibition (IC50) in data set [1] was 21 µM; in data set [3], 6100 nM. The compound further displayed a minimal inhibitory concentration (MIC) in data set [2] of 16 µg/mL (≈ 34.9 µM). In data set [4], this compound yielded a solubility (kinetic) of 25 µM (≈ 11.5 µg/mL).

In the case of `CCCCSc1nc(N)c2[nH]c(=O)c(=O)n(Cc3ccc(F)cc3)c2n1`, the IC50 was found to be 5.1 µM in data set [1] and 3500 nM in data set [3]. For the same compound, in data set [2], the MIC was above 64 µg/mL. This compound returned a solubility (kinetic) in data set [4] of 32 µM (≈ 12 µg/mL).

`CCCCSc1nc(N)c2[nH]c(=O)c(=O)n(Cc3ccccc3)c2n1`: the results for the IC50 in data set [1] and in data set [3] were 6.4 µM and 2400 nM, respectively. Moreover, the MIC in data set [2] was above 64 µg/mL. This compound had a kinetic solubility in data set [4] of 25 µM (≈ 8.94 µg/mL).

With `Nc1nc(SC2CCCC2)nc2c1[nH]c(=O)c(=O)n2Cc1ccccc1`, the values for the IC50 in data set [1] and in data set [3] were 52 µM and 1900 nM, respectively. This compound also yielded a minimum inhibitory concentration (MIC) in data set [2] above 64 µg/mL. The compound further gave a solubility (kinetic) in data set [4] of 12 µM (≈ 4.43 µg/mL).

As to `Nc1nc(SCc2ccccc2)nc2c1[nH]c(=O)c(=O)n2Cc1ccccc1`, the IC50 in data set [1] was found to be 7.6 µM; in data set [3], 21000 nM. This compound also registered a kinetic solubility in data set [4] of 3 µM (≈ 1.17 µg/mL).

Turning to `CCCCSc1nc(NC)c2[nH]c(=O)c(=O)n(Cc3ccc(F)cc3)c2n1`, the half-maximal inhibitory concentration (IC50) turned out to be 3.8 µM in data set [1] and 900 nM in data set [3]. In data set [2], this compound showed an MIC of 8 µg/mL (≈ 20.5 µM). The compound also gave a solubility (kinetic) in data set [4] of 25 µM (≈ 9.74 µg/mL).

As to `CCCCSc1nc(N)c2[nH]c(=O)c(=O)n(Cc3c(F)cccc3F)c2n1`, the half-inhibitory concentration (IC50) stood at 3.1 µM in data set [1] and 1500 nM in data set [3]. This compound had an MIC in data set [2] above 64 µg/mL. Also, in data set [4], the kinetic solubility turned out to be 50 µM (≈ 19.7 µg/mL).

Take `CCCCSc1nc(N)c2ncn(Cc3ccc([N+](=O)[O-])cc3)c2n1`: the IC50 in data set [1] was above 400 µM; in data set [5], 18 µM; in data set [3] it was 7000 nM. For the same compound, the kinetic solubility in data set [4] was 10 µM (≈ 3.58 µg/mL).

Take `CCCCSc1nc(N2CC(O)C2)c2[nH]c(=O)c(=O)n(Cc3ccc(F)cc3)c2n1`: the half-inhibitory concentration (IC50) is 4 µM in data set [1] and 2100 nM in data set [3]. This compound also showed an MIC in data set [2] above 64 µg/mL. For the same compound, the kinetic solubility in data set [4] was found to be 1.6 µM (≈ 0.69 µg/mL).

Regarding `CCCCSc1nc(N(C)C)c2[nH]c(=O)c(=O)n(Cc3ccc(F)cc3)c2n1`, in data set [2], the lowest concentration to inhibit growth (MIC) was 4 µg/mL (≈ 9.91 µM). Also, the IC50 in data set [3] was 1100 nM. In data set [4], this compound returned a solubility (kinetic) of 0.8 µM (≈ 0.323 µg/mL).
